# An excerpt weighted towards active compounds, which were near 1% of everything screened.
# Thrombin inh: thrombin (human) inhibition; P00734; alpha-thrombin, Boc-VPR-AMC fluorogenic substrate cleavage; inhibition, % at 5 µM; 220,000 compounds, 0.26% hits; AID 1046;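 active = inhibition at or above 40%; inactive = inhibition below 40%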;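 also: 0% = enzyme with no compound and 100% = wells without enzyme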
#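 System: Human alpha-thrombin protein | Medium: pH 7.5 Tris (50 mM) with NaCl 150 mM, Tween 20 0.05% | Times: Enzyme reaction carried out at room temperature | Detection: AMC fluorescence, 355/460 nm | Evaluation: Percent inhibition scaled between no-compound controls and no-enzyme blanks | Benchmarks: Enzyme without compound as high, wells lacking enzyme as low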
# hK5 inh: kallikrein 5 (human) inhibition. Q9Y337. AID 873. 210,000 compounds, 0.59% hits. recombinant hK5, fluorogenic AMC substrate cleavage. inhibition, % at 5 µM;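 active = inhibition of 40% or more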;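 also: 0% = enzyme controls without compound and 100% = no-enzyme blanks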
# FXIa inh 1536: factor XIa (human) inhibition; P03951; purified FXIa, Boc-Glu-Ala-Arg-AMC fluorogenic substrate; inhibition, % at 5 µM; 220,000 compounds, 0.14% hits; AID 798;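 active = inhibition of at least 40%; inactive = inhibition below 40%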;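 also: fluorescence of freed AMC excited at 355 nm; 0% = enzyme without compound and 100% = no enzyme blank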
# FXIIa inh: inhibitors of human coagulation factor XIIa. purified FXIIa, Boc-QGR-AMC fluorogenic substrate, 2 h. inhibition, % at 5 µM. P00748. AID 800. 220,000 compounds, 0.3% hits; in the data active = inhibition above about 40%;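 also: 0% = enzyme with no compound and 100% = blank without enzyme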
# Target sequence (P00748 20-372 limits assumed): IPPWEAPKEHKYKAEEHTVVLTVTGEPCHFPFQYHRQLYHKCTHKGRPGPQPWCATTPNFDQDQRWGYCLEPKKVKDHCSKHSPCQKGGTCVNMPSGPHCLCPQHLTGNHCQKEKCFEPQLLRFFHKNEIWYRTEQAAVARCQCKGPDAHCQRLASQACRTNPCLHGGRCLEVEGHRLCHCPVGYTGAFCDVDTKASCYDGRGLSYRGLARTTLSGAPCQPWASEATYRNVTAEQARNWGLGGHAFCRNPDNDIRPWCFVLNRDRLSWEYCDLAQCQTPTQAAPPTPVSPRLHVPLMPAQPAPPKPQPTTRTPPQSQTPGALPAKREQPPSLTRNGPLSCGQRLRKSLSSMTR
# Target sequence (P00748 373-615 limits assumed): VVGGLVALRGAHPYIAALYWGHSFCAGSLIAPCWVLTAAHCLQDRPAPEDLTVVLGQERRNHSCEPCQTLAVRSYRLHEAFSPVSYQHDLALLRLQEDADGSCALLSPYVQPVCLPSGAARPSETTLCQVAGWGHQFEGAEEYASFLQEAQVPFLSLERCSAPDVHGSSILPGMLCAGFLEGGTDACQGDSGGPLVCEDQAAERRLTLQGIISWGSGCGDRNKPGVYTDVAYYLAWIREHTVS
# Starred values were filed as active, the others as inactive; · = not tested or not shown.
SMILES,Thrombin inh,hK5 inh,FXIa inh 1536,FXIIa inh
CCN(CC)S(=O)(=O)c1ccc2c(c1)c(=O)c(C(=O)NCc1cccs1)cn2C,64*,-7,5,12
COc1ccccc1-n1cnc2cc(NCc3cccs3)ccc21,3,5,4,14
COc1cc(N2CCCC2)c(OC)cc1/C=C(/C#N)c1ccc(Br)cc1,10,50*,8,5
N/C(=N\S(=O)(=O)c1ccccc1)c1ccc([N+](=O)[O-])cc1,48*,8,-9,9
Cc1ccc(OC(F)F)c(NC(=O)Nc2cccc(C(F)(F)F)c2)c1,19,56*,8,20
COc1cc(/C=C(/NC(=O)c2ccccc2)C(=O)N2CCN(C)CC2)c([N+](=O)[O-])cc1OC,19,40*,5,10
COc1ccc(CNc2nc(-c3cccnc3)nn2C(C)=O)cc1,99*,1,-1,6
CS(=O)(=O)c1ccc(Cl)c(NC(=O)Cc2c(F)cccc2Cl)c1,-2,-3,-4,12
COC(=O)C1=C(C)N(C)C(=O)NC1c1ccccc1 (stereo not given),-4,-8,-8,-2
Cc1ccc(/C=N/Nc2cc(C)nc(NCc3ccccc3)n2)cc1,2,4,-4,12
CCSc1cnc(-c2ccccc2)n1CC,-1,-6,-1,11
Cc1ccc(C(=O)N/C(=C/c2ccc(-c3cccc([N+](=O)[O-])c3)o2)C(=O)NC(C)C)cc1,0,4,7,5
O=[N+]([O-])c1ccc(-c2cc(-c3ccncc3)nc3ccc4ccccc4c23)cc1,1,7,2,9
CCOC(=O)c1cnc(-c2ccccc2)nc1Oc1ccc(Cl)c(Cl)c1,28,65*,7,5
COCCn1cc(C(=O)c2ccccc2OCC(=O)Nc2cc(C)on2)cc(C#N)c1=O,24,42*,6,4
COc1cc(C(=O)N2CCC(O)(c3ccccc3)CC2)cc(OC)c1OC,12,51*,2,-6
CCN(C(=O)Cc1cccs1)c1nnc(-c2cccnc2)s1,14,44*,-5,6
Cc1cccc(C(=O)NNC2=CC(=O)CC(C)(C)C2)c1O,2,2,4,9
CCn1nc(CC(=O)O)c2ccccc2c1=O,26,19,66*,26
Cn1c(CNC(=O)Nc2ccccc2Cl)nnc1SCc1ccccc1,25,43*,18,17
CCc1ccccc1NC(=S)N=Nc1c(O)n(C)c2ccc(S(=O)(=O)N3CCOCC3)cc12,12,-24,9,14
CCOC(=O)c1c(C)n(C)c2ccc(OC)c(NC(=O)CCN3CCC(Cc4ccccc4)CC3)c12,9,23,52*,27
Cc1ccc(S(=O)(=O)NCCCN2CCOCC2)cc1C,-2,-2,4,9
COC(=O)Cc1c(C)nc2nc(-c3ccc(C)cc3)[nH]n2c1=O,0,6,8,40*
COC(=O)c1[nH]c2ccc(Cl)cc2c1NC(=O)CN1CCc2cc(OC)c(OC)cc2C1,-6,-13,0,9
SMILES,Thrombin inh,hK5 inh,FXIa inh 1536,FXIIa inh
Cc1c(Cl)cn2c(=O)cc(CN(C)Cc3nc4ccccc4c(=O)[nH]3)nc2c1Cl,2,10,4,9
NS(=O)(=O)c1cccc(NC(=O)CSc2nnc(-c3ccccc3F)n2C2CC2)c1,-1,6,6,5
COc1ccc(Cl)cc1S(=O)(=O)NCc1cccs1,3,9,2,15
CC1(C)C2CC=C(/C=N/n3cnnc3)C1C2 (stereo not given),2,3,17,49*
CC(C)NC(=O)NC(=O)CSc1nncs1,-3,-6,-4,1
COC(=O)CC/C(O)=C1\C(=O)CC(C)(C)CC1=NCc1nc2ccccc2[nH]1,-8,·,-7,8
COCCCn1c(-c2ccc(Cl)cc2)n[nH]c1=S,4,-7,0,23
COC(=O)c1nc(NC(=O)c2ccccc2Cl)n[nH]1,·,48*,7,82*
Nc1nnc(SCCCC(=O)c2ccccc2)s1,46*,17,-11,-2
Cc1cccc(Nc2nc(N)nc(CCl)n2)c1,49*,33,30,19
C=CCn1c(Cc2cccs2)nnc1SCC(=O)NCc1ccco1,26,17,48*,27
CCNC(=O)/C(C#N)=C/c1c(N(Cc2ccccc2)Cc2ccccc2)nc2ccccn2c1=O,-1,13,-2,7
Cc1nn(C(C)C)c(C)c1CN1CCCC(CCC(=O)NCc2ccccc2F)C1 (stereo not given),0,·,-3,5
COc1ccccc1C(=O)n1nc(-c2ccccc2)nc1NCc1ccco1,85*,-5,5,13
CCOC(=O)COc1ccc(Br)cc1C1NC(=O)NC(C)=C1C(=O)NCc1ccccc1 (stereo not given),-1,-17,2,9
CCOc1cc(NC(=S)NCCCN2CCOCC2)c(OCC)cc1NC(=O)c1ccc(C)cc1,14,41*,27,52*
COCCNc1nnc(SCC(=O)NNC(=O)c2ccccc2)s1,-16,-8,-3,-9
O=C1CC(N2CCN(S(=O)(=O)c3cccc(C(F)(F)F)c3)CC2)C(=O)N1Cc1ccccc1 (stereo not given),3,7,-4,13
Cc1cc(C)nc(N2CCC(C(=O)NNC(=O)c3ccc(Cl)cc3)CC2)n1,1,-2,2,7
CCOC(=O)C1=C(C)OC(N)=C(C#N)C1c1cc2c(cc1[N+](=O)[O-])OCO2 (stereo not given),74*,-1,-2,7
Cc1nnc(SCC(=O)Nc2cccc(S(=O)(=O)N(C)c3ccccc3)c2)s1,2,-2,7,1
O=C(c1ccc([N+](=O)[O-])cc1)n1nc(-c2ccccc2)nc1NCc1ccc(F)cc1,52*,-6,-1,0
Cc1ccc(C)n1-c1ccc(-c2nnco2)cc1,40*,21,1,-5
C/C(=N\NC(=O)c1ccccc1NC(=O)c1ccc(Cl)cc1)c1ccncc1,5,-5,0,8
CNC(=O)Nc1ccc(C2SCCS2)cc1,-3,-6,-11,7
SMILES,Thrombin inh,hK5 inh,FXIa inh 1536,FXIIa inh
Cc1cc(/C=C2\SC(=S)N(C)C2=O)c(C)n1-c1cccc(O)c1,5,24,65*,7
Cn1c(N/N=C/c2cccs2)cc(=O)n(C)c1=O,65*,-10,0,-4
CCOC(=O)c1ccccc1Oc1c(F)c(F)nc(NCCO)c1F,42*,42*,5,19
Cc1cc(C)cc(NS(=O)(=O)c2ccc(NC(=O)C3CCCCC3C(=O)O)cc2)c1 (stereo not given),-7,-17,4,13
CCN(CC)S(=O)(=O)c1ccc2c(c1)c(=O)c(C(=O)NCCCN(C)c1ccccc1)cn2C,-1,2,-1,9
NS(=O)(=O)c1ccc(NC(=O)Nc2ccc(Cl)cc2)cc1,-1,44*,0,6
COc1ccc(S(=O)(=O)N(CCc2ccccc2)CC(=O)O)cc1,5,-9,2,17
Clc1ccc(N=C2SCCS2)cc1,1,3,4,6
CCn1c(SCc2nc3cc(OC)c(OC)cc3c(=O)[nH]2)nc2ccccc21,0,1,-1,·
